MIC, Activity and Ratio data for four molecules are collected here from ChEMBL document CHEMBL3758165, “In vitro interactions between anidulafungin and nonsteroidal anti-inflammatory drugs on biofilms of Candida spp” (2016).

What all share (format): functional
Assay [1] relates to Candida albicans. Description: Antibiofilm activity against Candida albicans 17a18 by two dimensional checkerboard dilution method in presence of anidulafungin. Summed up: (§1)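 Biofilms grown on sterilized PVC disks: 1·10^6 cfu/ml Candida cells adhered for 1.5 h at 37 °C with shaking, washed with PBS, then matured 48 h at 37 °C in RPMI 1640 (MOPS, pH 7). Preformed biofilms were washed and exposed to drug, alone or in two-dimensional checkerboard combination, in RPMI 1640 for 24 h at 37 °C on a rocker.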

Assay [2] concerns Candida albicans. The assay can be described thus: Antibiofilm activity against Candida albicans ATCC 10231 at 0.1 uM to 100 mM after 48 hrs by XTT reduction assay relative to control. On the set-up: scale not given: the % may be the effect or the level left. Summed up: as §1
For orientation: Formazan colour is commonly taken as a measure of viable cells.

Assay [3] relates to Candida albicans. Description: Antibiofilm activity against Candida albicans ATCC 10231 assessed as fractional inhibitory concentration by two dimensional checkerboard dilution method in presence of anidulafungin. The gist of the method:
(§2)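 Biofilms grown on PVC disks: 1·10^6 cfu/ml in RPMI 1640 (MOPS, pH 7), 1.5 h adhesion at 37 °C with shaking, PBS wash, 48 h maturation at 37 °C. Preformed biofilms exposed 24 h at 37 °C to anidulafungin/NSAID checkerboard combinations in RPMI. XTT-menadione reduction read at 490 nm. SMIC = 50% metabolic reduction versus drug-free control. Triplicate runs on different days; FIC index calculated.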

The subject of assay [4] is Candida albicans. Description: Potentiation of anidulafungin-induced antibiofilm activity against Candida albicans ATCC 24433 at 0.1 uM to 100 mM after 48 hrs by XTT reduction assay relative to control. Details: scale not given: the % may be the effect or the level left. Summed up: as §1
The test system of assay [5] is Candida albicans. The assay can be described thus: Antibiofilm activity against Candida albicans ATCC 24433 assessed as fractional inhibitory concentration by two dimensional checkerboard dilution method in presence of anidulafungin. The gist of the method:
as §2

The test system of assay [6] is Nakaseomyces glabratus. The assay can be described thus: Potentiation of anidulafungin-induced antibiofilm activity against Candida glabrata ATCC 15126 at 0.1 uM to 100 mM after 48 hrs by XTT reduction assay relative to control. On the set-up: scale not given: the % may be the effect or the level left. Summed up: as §1
Assay [7] has as its system Meyerozyma guilliermondii. Description: Antibiofilm activity against Candida guilliermondii a410 assessed as fractional inhibitory concentration by two dimensional checkerboard dilution method in presence of anidulafungin. Summed up:
as §2

The subject of assay [8] is Nakaseomyces glabratus. The assay can be described thus: Antibiofilm activity against Candida glabrata ATCC 15126 at 0.1 uM to 100 mM after 48 hrs by XTT reduction assay relative to control. Details: scale not given: the % may be the effect or the level left. The gist of the method:
as §1

The test system of assay [9] is Candida albicans. The assay can be described thus: Antibiofilm activity against Candida albicans ATCC 90028 by two dimensional checkerboard dilution method in presence of anidulafungin. The gist of the method:
as §1

Assay [10] deals with Candida albicans. The assay can be described thus: Antibiofilm activity against Candida albicans ATCC 24433 at 0.1 uM to 100 mM after 48 hrs by XTT reduction assay relative to control. Details: scale not given: the % may be the effect or the level left. The gist of the method:
as §1

Assay [11] relates to Nakaseomyces glabratus. The assay can be described thus: Antibiofilm activity against Candida glabrata ATCC 15126 assessed as fractional inhibitory concentration by two dimensional checkerboard dilution method in presence of anidulafungin. Summed up: as §2
Assay [12] relates to Meyerozyma guilliermondii. Description: Antibiofilm activity against Candida guilliermondii a410 at 0.1 uM to 100 mM after 48 hrs by XTT reduction assay relative to control. On the set-up: scale not given: the % may be the effect or the level left. The gist of the method: as §1
Assay [13] relates to Nakaseomyces glabratus. Description: Antibiofilm activity against Candida glabrata 18a10 by two dimensional checkerboard dilution method in presence of aspirin. Summed up:
(§3)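 Preformed 48 h disk biofilms (RPMI 1640, MOPS pH 7, 37 °C), PBS-washed, exposed 24 h at 37 °C on rocker to two-dimensional checkerboard of anidulafungin plus NSAID in RPMI; NSAID final 0.1 µM to 100 mM. XTT reduction at 490 nm; SMIC = combination giving 50% metabolic reduction versus drug-free control; FIC index calculated; triplicate on different days.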

Assay [14] relates to Meyerozyma guilliermondii. Description: Antibiofilm activity against Candida guilliermondii a83 by two dimensional checkerboard dilution method in presence of diclofenac. Summed up:
(§4)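 Biofilms were grown on PVC disks from 2 ml of a 1·10^6 cfu/ml cell suspension. Adhesion ran 1.5 h at 37 °C with shaking at 100 rpm. Disks were PBS-washed, then matured 48 h at 37 °C in RPMI 1640 (MOPS, pH 7). Biofilms were washed again and given 24 h at 37 °C of anidulafungin/NSAID checkerboard combinations (NSAID final 0.1 µM–100 mM). Read-out was XTT-menadione (2 h, 37 °C, 490 nm). SMIC was defined as 50% reduction versus drug-free control, from which FICI was calculated. Triplicates were run on different days.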

Assay [15] deals with Meyerozyma guilliermondii. The assay can be described thus: Antibiofilm activity against Candida guilliermondii ATCC 6260 assessed as fractional inhibitory concentration by two dimensional checkerboard dilution method in presence of aspirin. Summed up: as §3
Assay [16] deals with Meyerozyma guilliermondii. The assay can be described thus: Antibiofilm activity against Candida guilliermondii a410 after 48 hrs by XTT reduction assay relative to control. On the set-up: scale not given: the % may be the effect or the level left. Summed up:
(§5)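 Biofilms grown on autoclaved PVC disks: 1·10^6 cfu ml-1 cells, adhesion 1.5 h at 37 °C shaking 100 rpm, PBS wash, then 48 h at 37 °C in RPMI 1640 (MOPS, pH 7). Metabolic activity read by XTT–menadione reduction, 2 h at 37 °C, supernatant formazan at 490 nm, relative to drug-free control; triplicate on different days.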

The test system of assay [17] is Candida albicans. Description: Antibiofilm activity against Candida albicans ATCC 24433 by two dimensional checkerboard dilution method in presence of aspirin. The gist of the method: as §3
The test system of assay [18] is Meyerozyma guilliermondii. The assay can be described thus: Antibiofilm activity against Candida guilliermondii a83 after 48 hrs by XTT reduction assay relative to control. On the set-up: scale not given: the % may be the effect or the level left.
In assay [19] the test system is Meyerozyma guilliermondii. The assay can be described thus: Antibiofilm activity against Candida guilliermondii ATCC 6260 by two dimensional checkerboard dilution method in presence of aspirin. The gist of the method:
as §3

For assay [20], the system named is Candida albicans. Description: Antibiofilm activity against Candida albicans ATCC 24433 assessed as fractional inhibitory concentration by two dimensional checkerboard dilution method in presence of diclofenac. Summed up: as §3
The test system of assay [21] is Nakaseomyces glabratus. The assay can be described thus: Antibiofilm activity against Candida glabrata 18a10 assessed as fractional inhibitory concentration by two dimensional checkerboard dilution method in presence of aspirin. Summed up:
as §3

The test system of assay [22] is Nakaseomyces glabratus. The assay can be described thus: Antibiofilm activity against Candida glabrata 18a10 after 48 hrs by XTT reduction assay relative to control. On the set-up: scale not given: the % may be the effect or the level left. Summed up: as §5
In assay [23] the test system is Candida albicans. The assay can be described thus: Antibiofilm activity against Candida albicans ATCC 90028 by two dimensional checkerboard dilution method in presence of aspirin. The gist of the method:
as §3

In assay [24] the test system is Meyerozyma guilliermondii. The assay can be described thus: Antibiofilm activity against Candida guilliermondii a410 by two dimensional checkerboard dilution method in presence of diclofenac. Summed up:
as §4

The subject of assay [25] is Candida albicans. The assay can be described thus: Antibiofilm activity against Candida albicans ATCC 90028 assessed as fractional inhibitory concentration by two dimensional checkerboard dilution method in presence of diclofenac. The gist of the method: as §3
Assay [26] concerns Nakaseomyces glabratus. The assay can be described thus: Antibiofilm activity against Candida glabrata 18a10 by two dimensional checkerboard dilution method in presence of ibuprofen. The gist of the method:
as §3

Assay [27] deals with Nakaseomyces glabratus. Description: Antibiofilm activity against Candida glabrata ATCC 15126 by two dimensional checkerboard dilution method in presence of ibuprofen. The gist of the method:
as §3

Assay [28] deals with Nakaseomyces glabratus. The assay can be described thus: Antibiofilm activity against Candida glabrata ATCC 15126 assessed as fractional inhibitory concentration by two dimensional checkerboard dilution method in presence of ibuprofen. The gist of the method: as §3
For assay [29], the system named is Candida albicans. The assay can be described thus: Antibiofilm activity against Candida albicans 17a18 by two dimensional checkerboard dilution method in presence of diclofenac. The gist of the method: as §3
In assay [30] the test system is Candida albicans. The assay can be described thus: Antibiofilm activity against Candida albicans 17a18 assessed as fractional inhibitory concentration by two dimensional checkerboard dilution method in presence of aspirin. Summed up: as §3
The subject of assay [31] is Candida albicans. Description: Antibiofilm activity against Candida albicans ATCC 90028 at 1 mM after 24 hrs by XTT reduction assay relative to control. On the set-up: scale not given: the % may be the effect or the level left. Summed up:
as §1

Assay [32] deals with Meyerozyma guilliermondii. The assay can be described thus: Antibiofilm activity against Candida guilliermondii a410 at 1 mM after 24 hrs by XTT reduction assay relative to control. On the set-up: scale not given: the % may be the effect or the level left. Summed up:
as §1

On to `O=C([O-])Cc1ccccc1Nc1c(Cl)cccc1Cl.[Na+]` [DICLOFENAC SODIUM], for which the MIC in assay [1] and in assay [9] was 5000 µM each time. Also, the Activity in [2] worked out at 53.57%; in [4] it was 65.24%; in [6] it was 65.96%; in [8] it was 54.44%; in [10] it was 50.25%; in [12], 58.69%. Also, the Ratio in [3] was determined as 0.05; in assay [5] it was 0.05; in [7] it was 0.4; in assay [11], 0.2.
As for `CCCCCOc1ccc(-c2ccc(-c3ccc(C(=O)N[C@@H]4C[C@@H](O)[C@@H](O)NC(=O)[C@@H]5[C@@H](O)[C@@H](C)CN5C(=O)[C@H]([C@@H](C)O)NC(=O)[C@H]([C@H](O)[C@@H](O)c5ccc(O)cc5)NC(=O)[C@@H]5C[C@@H](O)CN5C(=O)[C@H]([C@H](C)O)NC4=O)cc3)cc2)cc1`, the MIC was 0.1 µg/mL in assay [13]; 0.2 µg/mL in [14]; 0.1 µg/mL in assay [17]; 0.1 µg/mL in assay [19]; 0.1 µg/mL in assay [23]; 0.1 µg/mL in assay [24]. Moreover, the MIC in assay [26], in assay [27] and in [29] was 0.1 µg/mL in each case. Besides, the Ratio in assay [15], in [20], in assay [21], in [25], in assay [28] and in [30] was 0.05 each time. Further, the figures for the Activity in assay [16], in assay [18] and in [22] were 45.62%, 47.83% and 37.42%, respectively.
For the molecule `CC(=O)Oc1ccccc1C(=O)O` [ASPIRIN], the MIC in [1] and in assay [9] was 10 µM in each case. In addition, the Activity stood at 49.21% in [2]; 56.14% in assay [4]; 49.78% in assay [6]; 29.02% in assay [8]; 44.72% in assay [31]; 43.25% in assay [32]. For the same molecule, the Ratio in assay [3] is 0.05; in [5] it was 0.1; in [7] it was 0.1; in [11], 0.05.
As for `CC(C)Cc1ccc(C(C)C(=O)O)cc1` (stereo not drawn) [IBUPROFEN], the MIC in assay [1] turned out to be 50 µM; in assay [9], 1000 µM. Besides, the Ratio in assay [3] came to 0.05; in assay [5] it was 0.1; in [7] it was 0.1; in assay [11] it was 0.2. Besides, the Activity in [4] amounted to 60.14%; in [6], 57.46%; in assay [8], 57.23%; in [31] it was 25.62%; in [10] it was 22.45%.
